The conditions of assay [1]: cited from earlier work.
In another assay the target is T91D (Homo sapiens, UniProt Q8WWM9, T91D). Briefly: UV-Vis difference spectroscopy titration of ferric cytoglobin. In kind it is binding. The note with it: SD, n = 3. The procedure, abridged:
(§1)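 Sodium oleate stocks (50 mM in water, −20 °C) were diluted in buffer before use. Ferric globin (5–15 μM) in 100 mM sodium phosphate, pH 7.4, 25 °C was titrated with 200 μM–5 mM stocks to about 60–1500 μM oleate. The max–min difference-spectrum amplitude was plotted against oleate, and KD came from a 1:1 quadratic fit. At least triplicate, with ≥2 protein batches; mean ± SD.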

The next assay deals with V105Y (Homo sapiens, UniProt Q8WWM9, V105Y). Described as above. The class given is binding. To be noted: SD, n = 3. The gist of the method: as §1
Sequence of V105Y (Q8WWM9 whole entry V105Y): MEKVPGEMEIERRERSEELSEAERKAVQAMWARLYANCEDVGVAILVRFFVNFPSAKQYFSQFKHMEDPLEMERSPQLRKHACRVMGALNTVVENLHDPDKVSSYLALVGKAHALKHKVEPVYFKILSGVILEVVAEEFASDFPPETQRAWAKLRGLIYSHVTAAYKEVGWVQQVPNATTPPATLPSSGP
The target of assay [2] is T1, H81A (Homo sapiens, UniProt Q8WWM9, H81A). The description is as above. The class given is binding. The note with it: SD, n = 3. The procedure, abridged: as §1
T1 sequence (Q8WWM9 whole entry H81A): as the sequence (Q8WWM9 whole entry V105Y) above, with H81A, Y105V counted along it
The target in assay [3] is T2, H81Q (Homo sapiens, UniProt Q8WWM9, H81Q). The assay is described as above. The class given is binding. To be noted: SD, n = 3. The gist of the method:
as §1

For another assay, the target named is R84E (Homo sapiens, UniProt Q8WWM9, R84E). The assay is described as above. In kind it is binding. The note with it: SD, n = 3. The procedure, abridged:
as §1

The next assay concerns the target L108Q (Homo sapiens, UniProt Q8WWM9, L108Q). Described as above. The class given is binding. To be noted: SD, n = 3. The procedure, abridged:
as §1

The target in assay [4] is T3, K116E (Homo sapiens, UniProt Q8WWM9, K116E). The assay is described as above. The class given is binding. To be noted: SD, n = 3. The gist of the method:
as §1

In assay [5] the target is T4, H81L (Homo sapiens, UniProt Q8WWM9, H81L). The assay is described as above. In kind it is binding. To be noted: SD, n = 3. The gist of the method: as §1
T4 sequence (Q8WWM9 whole entry H81L): as the sequence (Q8WWM9 whole entry V105Y) above, with H81L, Y105V counted along it
Assay [6] deals with T5, H81W (Homo sapiens, UniProt Q8WWM9, H81W). The assay is described as above. The note with it: SD, n = 3. In kind it is binding. The gist of the method: as §1
T5 sequence (Q8WWM9 whole entry H81W): as the sequence (Q8WWM9 whole entry V105Y) above, with H81W, Y105V counted along it
For assay [7], the target named is T5, H81W. Briefly: UV-Vis difference spectroscopy titration of ferric cytoglobin. The class given is binding. The note with it: SD, n = 3. This is another data set of the same source.
In assay [8] the target is T4, H81L. Described as above. In kind it is binding. The note with it: SD, n = 3. This is another data set of the same source.
The target of assay [9] is T1, H81A. The assay is described as above. The class given is binding. To be noted: SD, n = 3. The source holds these as a separate data set.
Assay [10] addresses T2, H81Q. Described as above. The class given is binding. To be noted: SD, n = 3. This is another data set of the same source.
Assay [11] addresses T3, K116E. The description is as above. In kind it is binding. The note with it: SD, n = 3. The source holds these as a separate data set.
The target in assay [12] is T6, Wild-type Cygb (Homo sapiens, UniProt Q8WWM9). The description is as above. In kind it is binding. The note with it: SD, n = 3.
T6 sequence (Q8WWM9 whole entry): as the sequence (Q8WWM9 whole entry V105Y) above, with Y105V counted along it
For assay [13], the target named is T2, H81Q. Briefly: UV-Vis difference spectroscopy titration of ferric cytoglobin. In kind it is binding. To be noted: SD, n = 3. The gist of the method:
(§2)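 Ferric globin (5–15 μM) was titrated with imidazole stocks (1–100 mM) to about 100–15000 μM final. Buffer was 100 mM sodium phosphate, pH 7.4, at 25 °C. UV-Vis difference spectra were taken, and the max–min absorbance difference was plotted against ligand. KD came from a 1:1 quadratic binding fit. At least triplicate, with ≥2 protein batches; mean ± SD.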
The source holds these as a separate data set.

In assay [14] the target is T1, H81A. The assay is described as above. In kind it is binding. To be noted: SD, n = 3. The procedure, abridged:
as §2
This is another data set of the same source.

Assay [15] addresses T4, H81L. Described as above. The class given is binding. To be noted: SD, n = 3. The procedure, abridged:
as §2
This is another data set of the same source.

Assay [16] addresses T6, Wild-type Cygb. Described as above. The class given is binding. The note with it: SD, n = 3. The gist of the method:
as §2
The source holds these as a separate data set.

In assay [17] the target is T5, H81W. Described as above. The class given is binding. To be noted: SD, n = 3. The gist of the method:
as §2
The source holds these as a separate data set.

The mark [18] stands for this setting: 37°C, 100 mM sodium phosphate, pH 7.4.

Results on 9 molecules are retold here after article PMC9283305 (Nitric oxide : biology and chemistry, 2022).

Where two headings read alike, the source gives them in different places.

Usually Kd stands for the constant that tells how readily two partners part at equilibrium. Read a high Kd as lower affinity.

T2 sequence (Q8WWM9 whole entry H81Q): as the sequence (Q8WWM9 whole entry V105Y) above, with H81Q, Y105V counted along it
T3 sequence (Q8WWM9 whole entry K116E): as the sequence (Q8WWM9 whole entry V105Y) above, with Y105V, K116E counted along it
Sequence of L108Q (Q8WWM9 whole entry L108Q): as the sequence (Q8WWM9 whole entry V105Y) above, with Y105V, L108Q counted along it
Sequence of R84E (Q8WWM9 whole entry R84E): as the sequence (Q8WWM9 whole entry V105Y) above, with R84E, Y105V counted along it
Sequence of T91D (Q8WWM9 whole entry T91D): as the sequence (Q8WWM9 whole entry V105Y) above, with T91D, Y105V counted along it

On to “Myoglobin H64A: myoglobin distal histidine His64 to Ala mutant [reference compound]”, for which, in [1] (Mb values determined at 25°C), the “Nitrite reductase reaction rate constant” value was 1.8 ± 0.3^b M^−1s^−1.

For “Myoglobin Wild-type: wild-type myoglobin [reference compound]”, the “Nitrite reductase reaction rate constant” value in assay [1] (Mb values determined at 25°C) is recorded as 5.6 ± 0.6^b M^−1s^−1.

With `CCCCCCCC/C=C\CCCCCCCC(=O)O` [Oleic acid, oleic acid (18:1 cis-9), added as sodium oleate], the Kd on T91D was 5.7 ± 1.4 µM; at V105Y it was 4.8 ± 3.2 µM; on H81A [2] it was 24 ± 2 µM; on H81Q [3], 46 ± 8 µM; at R84E, 170 ± 90 µM; at L108Q, 14 ± 3 µM. Besides, the Kd at K116E [4] turned out to be 62 ± 23 µM; at H81L [5], 36 ± 13 µM; on H81W [6], 32 ± 10 µM.

As to `CCCCCCCC(=O)O` [Octanoic acid, octanoic acid, added as sodium octanoate], the Kd at H81W [7] came out at 140 ± 10 µM; on H81L [8] it was 950 ± 80 µM; at H81A [9], 1520 ± 890 µM; at H81Q [10], 250 ± 10 µM; at K116E [11], 185000 ± 13000 µM; at Wild-type Cygb [12], 1590 ± 740 µM.

On to “Myoglobin F43H/H64A: myoglobin double mutant Phe43(CD1) to His and His64 to Ala [reference compound]”, for which the “Nitrite reductase reaction rate constant” value in [1] (Mb values determined at 25°C) is reported as 49.8 ± 1.5^c M^−1s^−1.

Take “Hemoglobin T-State: hemoglobin in the T-state [reference compound]”: the “Nitrite reductase reaction rate constant” value in [1] (setting [18]) is given as 0.12^a M^−1s^−1.

Take “Myoglobin F43H: myoglobin mutant with histidine instead of Phe43(CD1) [reference compound]”: the “Nitrite reductase reaction rate constant” value in assay [1] (Mb values determined at 25°C) is 1.4 ± 0.1^c M^−1s^−1.

As for `c1c[nH]cn1` [Imidazole, imidazole], the Kd is 15.3 ± 11 µM at H81Q [13]; 10.6 ± 6.2 µM on H81A [14]; 23.5 ± 4.4 µM at H81L [15]; 820 ± 150 µM on Wild-type Cygb [16]; 7.3 ± 0.9 µM on H81W [17].

For “Hemoglobin R-State: hemoglobin in the R-state [reference compound]”, the “Nitrite reductase reaction rate constant” value in assay [1] (setting [18]) is recorded as 6.0^a M^−1s^−1.
